Source: ChEMBL document CHEMBL1134945, “Synthesis and structure-activity relationships of aminoalkylazetidines as ORL1 receptor ligands” (Bioorg Med Chem Lett, 2002)

Each compound was assayed against Mu-type opioid receptor (Homo sapiens, UniProt P35372) (assay: Binding affinity at human opioid receptor mu 1 was determined by using [3H]diprenorphine radioligand in CHO cell membranes at a concentration of 0.12 nM). Settings: not given.
Sequence of Mu-type opioid receptor (P35372 whole entry): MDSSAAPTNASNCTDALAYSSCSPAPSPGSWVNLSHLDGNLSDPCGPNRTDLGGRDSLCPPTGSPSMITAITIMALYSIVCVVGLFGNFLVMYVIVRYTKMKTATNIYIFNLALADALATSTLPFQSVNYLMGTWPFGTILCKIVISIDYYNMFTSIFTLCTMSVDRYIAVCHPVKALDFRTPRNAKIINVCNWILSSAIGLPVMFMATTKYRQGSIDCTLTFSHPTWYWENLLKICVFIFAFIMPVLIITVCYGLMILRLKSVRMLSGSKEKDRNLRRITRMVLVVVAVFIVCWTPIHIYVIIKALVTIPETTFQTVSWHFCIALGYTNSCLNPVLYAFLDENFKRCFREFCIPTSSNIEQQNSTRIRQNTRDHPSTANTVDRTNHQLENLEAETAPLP
Procedure, shortened: (§1)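 Ki from competition binding with [3H]diprenorphine on membranes of CHO cells expressing the respective human opioid receptor; means of 2–3 independent determinations.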
In the case of `Cc1ccc([C@H](N)[C@@H]2CCN2C(c2ccccc2)c2ccccc2)cc1F`, the Ki is reported as 0.152 µM. `N[C@@H](c1cccc(F)c1)[C@@H]1CCN1C(c1ccccc1)c1ccccc1` showed a Ki of 1.77 µM. With `CCCCC(c1ccccc1)N1CC[C@H]1[C@@H](N)c1cccc(Cl)c1` (stereo partly specified) the Ki was 2.25 µM. For `N[C@@H](c1cc(F)cc(F)c1)[C@@H]1CCN1C(c1ccccc1)c1ccccc1`, the Ki was 4.25 µM. Work on `N[C@H](c1cccc(C(F)(F)F)c1)[C@H]1CCN1C(c1ccccc1)c1ccccc1` yielded a Ki of 0.516 µM. Work on `CCCCCCC(c1ccccc1)N1CC[C@H]1[C@H](N)c1cccc(Cl)c1` (stereo partly specified) yielded a Ki of 1.49 µM. `CCCCC(c1cc(F)cc(F)c1)N1CC[C@H]1[C@@H](N)c1cccc(Cl)c1` (stereo partly specified) was tested, and the Ki was 5.55 µM. `N[C@H](c1cccc(Cl)c1)[C@@H]1CCN1C(c1cccc(Cl)c1)c1cccc(Cl)c1` showed a Ki of 7.16 µM. Compound `N[C@@H](c1cccc(C(F)(F)F)c1)[C@@H]1CCN1C(c1ccccc1)c1ccccc1` (stereo in doubt; (+)-1a) has a Ki of 6.09 µM. Compound `CCC(c1ccccc1)N1CC[C@H]1[C@@H](N)c1cccc(Cl)c1` (stereo partly specified) has a Ki of 8.07 µM. With `CCCCCC(c1ccccc1)N1CC[C@H]1[C@H](N)c1cccc(Cl)c1` (stereo partly specified) the Ki was 1.94 µM. With `N[C@@H](c1ccc(Oc2ccccc2)cc1)[C@@H]1CCN1C(c1ccccc1)c1ccccc1` the Ki was 5.4 µM. `Cc1ccc(C(c2ccc(C)cc2)N2CC[C@H]2[C@H](N)c2cccc(Cl)c2)cc1` showed a Ki of 0.801 µM. Compound `CC(c1ccccc1)N1CC[C@H]1[C@@H](N)c1cccc(Cl)c1` (stereo partly specified) has a Ki of 10.6 µM. For `N[C@H](c1cccc(Cl)c1)[C@@H]1CCN1C(c1ccc(F)cc1)c1ccc(F)cc1`, the Ki was 2.18 µM. In the case of `N[C@H](c1cccc(Cl)c1)[C@@H]1CCN1C(c1cccc(F)c1)c1cccc(F)c1`, the Ki is reported as 4.32 µM. For `CCCC(c1ccccc1)N1CC[C@H]1[C@H](N)c1cccc(Cl)c1` (stereo partly specified), the Ki was 6.02 µM. Compound `CCC(c1ccccc1)N1CC[C@H]1[C@H](N)c1cccc(Cl)c1` (stereo partly specified) has a Ki of 7.22 µM. In the case of `CCCCC(c1ccccc1)N1CC[C@H]1[C@H](N)c1cccc(Cl)c1` (stereo partly specified), the Ki is reported as 1.81 µM.

What follows are compounds tested against Kappa-type opioid receptor (Homo sapiens, UniProt P41145) (assay: Binding affinity at human opioid receptor kappa 1 was determined by using [3H]diprenorphine radioligand in CHO cell membranes at a concentration of 0.31 nM). Settings: not given.
Sequence of Kappa-type opioid receptor (P41145 whole entry): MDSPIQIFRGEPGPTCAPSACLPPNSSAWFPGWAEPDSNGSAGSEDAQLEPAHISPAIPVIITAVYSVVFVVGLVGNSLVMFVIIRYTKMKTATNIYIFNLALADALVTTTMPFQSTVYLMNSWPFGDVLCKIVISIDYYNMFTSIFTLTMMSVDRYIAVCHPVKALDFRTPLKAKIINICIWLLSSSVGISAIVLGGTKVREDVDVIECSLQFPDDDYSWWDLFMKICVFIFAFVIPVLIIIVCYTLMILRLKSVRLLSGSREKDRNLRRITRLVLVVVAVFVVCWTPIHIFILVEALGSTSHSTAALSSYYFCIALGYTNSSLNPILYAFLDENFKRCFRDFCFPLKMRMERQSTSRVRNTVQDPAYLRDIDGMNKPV
Procedure, shortened: as §1
With `Cc1ccc([C@H](N)[C@@H]2CCN2C(c2ccccc2)c2ccccc2)cc1F` the Ki was 0.15 µM. Compound `N[C@@H](c1cccc(F)c1)[C@@H]1CCN1C(c1ccccc1)c1ccccc1` has a Ki of 0.997 µM. `CCCCC(c1ccccc1)N1CC[C@H]1[C@@H](N)c1cccc(Cl)c1` (stereo partly specified) gave a Ki of 3.68 µM. `N[C@@H](c1cc(F)cc(F)c1)[C@@H]1CCN1C(c1ccccc1)c1ccccc1` was tested, and the Ki was 4.01 µM. `N[C@H](c1cccc(C(F)(F)F)c1)[C@H]1CCN1C(c1ccccc1)c1ccccc1` showed a Ki of 0.641 µM. In the case of `CCCCCCC(c1ccccc1)N1CC[C@H]1[C@H](N)c1cccc(Cl)c1` (stereo partly specified), the Ki is reported as 2.86 µM. `CCCCC(c1cc(F)cc(F)c1)N1CC[C@H]1[C@@H](N)c1cccc(Cl)c1` (stereo partly specified) was tested, and the Ki was 6.49 µM. With `N[C@H](c1cccc(Cl)c1)[C@@H]1CCN1C(c1cccc(Cl)c1)c1cccc(Cl)c1` the Ki was 6.04 µM. `N[C@@H](c1cccc(C(F)(F)F)c1)[C@@H]1CCN1C(c1ccccc1)c1ccccc1` (stereo in doubt; (+)-1a) gave a Ki of 3.57 µM. Compound `CCC(c1ccccc1)N1CC[C@H]1[C@@H](N)c1cccc(Cl)c1` (stereo partly specified) has a Ki of 13.1 µM. `CCCCCC(c1ccccc1)N1CC[C@H]1[C@H](N)c1cccc(Cl)c1` (stereo partly specified) gave a Ki of 2.99 µM. In the case of `N[C@@H](c1ccc(Oc2ccccc2)cc1)[C@@H]1CCN1C(c1ccccc1)c1ccccc1`, the Ki is reported as 2.77 µM. With `Cc1ccc(C(c2ccc(C)cc2)N2CC[C@H]2[C@H](N)c2cccc(Cl)c2)cc1` the Ki was 1.84 µM. `CC(c1ccccc1)N1CC[C@H]1[C@@H](N)c1cccc(Cl)c1` (stereo partly specified) was tested, and the Ki was 4.1 µM. `N[C@H](c1cccc(Cl)c1)[C@@H]1CCN1C(c1ccc(F)cc1)c1ccc(F)cc1` showed a Ki of 2.24 µM. In the case of `N[C@H](c1cccc(Cl)c1)[C@@H]1CCN1C(c1cccc(F)c1)c1cccc(F)c1`, the Ki is reported as 3.53 µM. Work on `CCCC(c1ccccc1)N1CC[C@H]1[C@H](N)c1cccc(Cl)c1` (stereo partly specified) yielded a Ki of 7.17 µM. For `CCC(c1ccccc1)N1CC[C@H]1[C@H](N)c1cccc(Cl)c1` (stereo partly specified), the Ki was 7.72 µM. In the case of `CCCCC(c1ccccc1)N1CC[C@H]1[C@H](N)c1cccc(Cl)c1` (stereo partly specified), the Ki is reported as 3.43 µM.

What follows are compounds tested against T1, Delta-type opioid receptor (Homo sapiens, UniProt P41143) (assay: Binding affinity at human opioid receptor delta 1 was determined by using [3H]diprenorphine radioligand in CHO cell membranes at a concentration of 0.8 nM). Settings: not given.
T1 sequence (P41143 whole entry): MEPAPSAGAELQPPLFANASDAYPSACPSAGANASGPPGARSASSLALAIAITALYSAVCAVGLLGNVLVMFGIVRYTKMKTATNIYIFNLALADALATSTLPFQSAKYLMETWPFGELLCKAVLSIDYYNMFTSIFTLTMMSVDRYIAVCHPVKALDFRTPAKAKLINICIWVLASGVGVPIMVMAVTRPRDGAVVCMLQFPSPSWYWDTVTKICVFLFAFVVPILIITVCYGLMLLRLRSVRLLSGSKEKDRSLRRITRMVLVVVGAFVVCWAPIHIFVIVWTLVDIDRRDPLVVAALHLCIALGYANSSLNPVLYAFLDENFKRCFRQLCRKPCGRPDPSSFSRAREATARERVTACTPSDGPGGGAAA
Procedure, shortened: as §1
With `Cc1ccc([C@H](N)[C@@H]2CCN2C(c2ccccc2)c2ccccc2)cc1F` the Ki was 0.634 µM. For `N[C@@H](c1cccc(F)c1)[C@@H]1CCN1C(c1ccccc1)c1ccccc1`, the Ki was 2.92 µM. In the case of `CCCCC(c1ccccc1)N1CC[C@H]1[C@@H](N)c1cccc(Cl)c1` (stereo partly specified), the Ki is reported as 8.82 µM. `N[C@@H](c1cc(F)cc(F)c1)[C@@H]1CCN1C(c1ccccc1)c1ccccc1` gave a Ki of 9.53 µM. `N[C@H](c1cccc(C(F)(F)F)c1)[C@H]1CCN1C(c1ccccc1)c1ccccc1` showed a Ki of 3.31 µM. `CCCCC(c1cc(F)cc(F)c1)N1CC[C@H]1[C@@H](N)c1cccc(Cl)c1` (stereo partly specified) gave a Ki of 9.37 µM. Compound `N[C@H](c1cccc(Cl)c1)[C@@H]1CCN1C(c1cccc(Cl)c1)c1cccc(Cl)c1` has a Ki of 2.71 µM. Compound `N[C@@H](c1cccc(C(F)(F)F)c1)[C@@H]1CCN1C(c1ccccc1)c1ccccc1` (stereo in doubt; (+)-1a) has a Ki of 11 µM. `CCC(c1ccccc1)N1CC[C@H]1[C@@H](N)c1cccc(Cl)c1` (stereo partly specified) was tested, and the Ki was 22.4 µM. `CCCCCC(c1ccccc1)N1CC[C@H]1[C@H](N)c1cccc(Cl)c1` (stereo partly specified) gave a Ki of 5.96 µM. In the case of `N[C@@H](c1ccc(Oc2ccccc2)cc1)[C@@H]1CCN1C(c1ccccc1)c1ccccc1`, the Ki is reported as 7.72 µM. `Cc1ccc(C(c2ccc(C)cc2)N2CC[C@H]2[C@H](N)c2cccc(Cl)c2)cc1` showed a Ki of 5.01 µM. `CC(c1ccccc1)N1CC[C@H]1[C@@H](N)c1cccc(Cl)c1` (stereo partly specified) gave a Ki of 39.1 µM. With `N[C@H](c1cccc(Cl)c1)[C@@H]1CCN1C(c1ccc(F)cc1)c1ccc(F)cc1` the Ki was 7.43 µM. Compound `N[C@H](c1cccc(Cl)c1)[C@@H]1CCN1C(c1cccc(F)c1)c1cccc(F)c1` has a Ki of 4.79 µM. `CCCC(c1ccccc1)N1CC[C@H]1[C@H](N)c1cccc(Cl)c1` (stereo partly specified) was tested, and the Ki was 16.5 µM. In the case of `CCC(c1ccccc1)N1CC[C@H]1[C@H](N)c1cccc(Cl)c1` (stereo partly specified), the Ki is reported as 22.4 µM. `CCCCC(c1ccccc1)N1CC[C@H]1[C@H](N)c1cccc(Cl)c1` (stereo partly specified) showed a Ki of 8.05 µM.

Each compound was assayed against T2, Nociceptin receptor (Homo sapiens, UniProt P41146) (assay: Binding affinity at human ORL1 receptor was determined by using [125I]nociceptin radioligand in Chinese hamster ovary (CHO) cell membranes at a concentration of 23 pM). Settings: not given.
T2 sequence (P41146 whole entry): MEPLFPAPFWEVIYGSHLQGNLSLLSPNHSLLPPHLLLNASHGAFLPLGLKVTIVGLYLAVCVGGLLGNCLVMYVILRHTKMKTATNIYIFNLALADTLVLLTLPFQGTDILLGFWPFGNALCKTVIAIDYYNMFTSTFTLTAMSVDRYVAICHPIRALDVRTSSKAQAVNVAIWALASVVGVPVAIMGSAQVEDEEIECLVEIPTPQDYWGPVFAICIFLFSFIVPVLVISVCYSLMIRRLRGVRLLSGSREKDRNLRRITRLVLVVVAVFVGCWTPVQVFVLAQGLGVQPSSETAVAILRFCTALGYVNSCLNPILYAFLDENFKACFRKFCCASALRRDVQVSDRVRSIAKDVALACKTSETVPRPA
Procedure, shortened: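 Competition binding against [125I]Nociceptin on membranes of CHO cells expressing human ORL1; Ki derived; means of 2–3 independent determinations.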
With `Cc1ccc([C@H](N)[C@@H]2CCN2C(c2ccccc2)c2ccccc2)cc1F` the Ki was 0.058 µM. For `N[C@@H](c1cccc(F)c1)[C@@H]1CCN1C(c1ccccc1)c1ccccc1`, the Ki was 0.191 µM. In the case of `CCCCC(c1ccccc1)N1CC[C@H]1[C@@H](N)c1cccc(Cl)c1` (stereo partly specified), the Ki is reported as 0.745 µM. For `N[C@@H](c1cc(F)cc(F)c1)[C@@H]1CCN1C(c1ccccc1)c1ccccc1`, the Ki was 0.105 µM. `N[C@H](c1cccc(C(F)(F)F)c1)[C@H]1CCN1C(c1ccccc1)c1ccccc1` was tested, and the Ki was 0.014 µM. With `CCCCCCC(c1ccccc1)N1CC[C@H]1[C@H](N)c1cccc(Cl)c1` (stereo partly specified) the Ki was 0.185 µM. `CCCCC(c1cc(F)cc(F)c1)N1CC[C@H]1[C@@H](N)c1cccc(Cl)c1` (stereo partly specified) showed a Ki of 0.347 µM. `N[C@H](c1cccc(Cl)c1)[C@@H]1CCN1C(c1cccc(Cl)c1)c1cccc(Cl)c1` was tested, and the Ki was 0.42 µM. With `N[C@@H](c1cccc(C(F)(F)F)c1)[C@@H]1CCN1C(c1ccccc1)c1ccccc1` (stereo in doubt; (+)-1a) the Ki was 0.236 µM. `CCC(c1ccccc1)N1CC[C@H]1[C@@H](N)c1cccc(Cl)c1` (stereo partly specified) gave a Ki of 0.57 µM. For `CCCCCC(c1ccccc1)N1CC[C@H]1[C@H](N)c1cccc(Cl)c1` (stereo partly specified), the Ki was 0.034 µM. `N[C@@H](c1ccc(Oc2ccccc2)cc1)[C@@H]1CCN1C(c1ccccc1)c1ccccc1` gave a Ki of 7.22 µM. With `Cc1ccc(C(c2ccc(C)cc2)N2CC[C@H]2[C@H](N)c2cccc(Cl)c2)cc1` the Ki was 1.14 µM. Work on `CC(c1ccccc1)N1CC[C@H]1[C@@H](N)c1cccc(Cl)c1` (stereo partly specified) yielded a Ki of 1.06 µM. In the case of `N[C@H](c1cccc(Cl)c1)[C@@H]1CCN1C(c1ccc(F)cc1)c1ccc(F)cc1`, the Ki is reported as 0.684 µM. Work on `N[C@H](c1cccc(Cl)c1)[C@@H]1CCN1C(c1cccc(F)c1)c1cccc(F)c1` yielded a Ki of 0.064 µM. In the case of `CCCC(c1ccccc1)N1CC[C@H]1[C@H](N)c1cccc(Cl)c1` (stereo partly specified), the Ki is reported as 0.079 µM. `CCC(c1ccccc1)N1CC[C@H]1[C@H](N)c1cccc(Cl)c1` (stereo partly specified) gave a Ki of 0.094 µM. Compound `CCCCC(c1ccccc1)N1CC[C@H]1[C@H](N)c1cccc(Cl)c1` (stereo partly specified) has a Ki of 0.03 µM.

What follows are compounds tested against T2, Nociceptin receptor (assay: Compound was evaluated for functional [35S]GTP-gamma-S, binding for human ORL1 receptor carried out in CHO cell membranes; Compound acts as Antagonist). Settings: filed as antagonist.
Assay type: cell-based
Procedure, shortened: (§2)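 [35S]GTPγS binding on membranes of CHO cells expressing human ORL1, 1 h incubation before assay start. Agonist: raises [35S]GTPγS binding. Antagonist: no effect on basal binding but blocks the Nociceptin-induced rise.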
In the case of `CCCCCCC(c1ccccc1)N1CC[C@H]1[C@H](N)c1cccc(Cl)c1` (stereo partly specified), the Activity is reported as “Antagonist”.

The compounds below were run against T2, Nociceptin receptor (assay: Functional [35S]GTP-gamma-S, binding for human ORL1 receptor carried out in CHO cell membranes.). Settings: filed as agonist.
Assay type: cell-based
Procedure, shortened: as §2
`Cc1ccc([C@H](N)[C@@H]2CCN2C(c2ccccc2)c2ccccc2)cc1F` was tested, and the Activity was “Agonist”. In the case of `N[C@@H](c1cccc(F)c1)[C@@H]1CCN1C(c1ccccc1)c1ccccc1`, the Activity is reported as “Agonist”. With `N[C@@H](c1cc(F)cc(F)c1)[C@@H]1CCN1C(c1ccccc1)c1ccccc1` the Activity was “Agonist”. `N[C@H](c1cccc(C(F)(F)F)c1)[C@H]1CCN1C(c1ccccc1)c1ccccc1` was tested, and the Activity was “Agonist”. With `N[C@H](c1cccc(Cl)c1)[C@@H]1CCN1C(c1cccc(Cl)c1)c1cccc(Cl)c1` the Activity was “Agonist”. In the case of `N[C@H](c1cccc(Cl)c1)[C@@H]1CCN1C(c1cccc(F)c1)c1cccc(F)c1`, the Activity is reported as “Agonist”. With `CCCC(c1ccccc1)N1CC[C@H]1[C@H](N)c1cccc(Cl)c1` (stereo partly specified) the Activity was “Agonist”. `CCC(c1ccccc1)N1CC[C@H]1[C@H](N)c1cccc(Cl)c1` (stereo partly specified) was tested, and the Activity was “Agonist”. With `CCCCC(c1ccccc1)N1CC[C@H]1[C@H](N)c1cccc(Cl)c1` (stereo partly specified) the Activity was “Agonist”.

Each compound was assayed against T1, Delta-type opioid receptor (assay: Binding affinity at human Opioid receptor delta 1 was determined by using [3H]diprenorphine radioligand in CHO cell membranes at a concentration of 0.8 nM). Settings: not given.
Procedure, shortened: as §1
`CCCCCCC(c1ccccc1)N1CC[C@H]1[C@H](N)c1cccc(Cl)c1` (stereo partly specified) showed a Ki of 3.91 µM.
